Test results taken from ChEMBL document CHEMBL1140384, “Synthesis and structure-activity relationships of suramin-derived P2Y11 receptor antagonists with nanomolar potency” (J Med Chem, 2005).

What was measured:
[1] = target: T1, P2Y purinoceptor 11 (Homo sapiens) (UniProt Q96G91); assay: Percent inhibition of agonist-induced calcium mobilization at P2Y purinoceptor 11 recombinantly expressed in human 1321N1 astrocytoma cells at 100 uM dose
T1 sequence (whole entry): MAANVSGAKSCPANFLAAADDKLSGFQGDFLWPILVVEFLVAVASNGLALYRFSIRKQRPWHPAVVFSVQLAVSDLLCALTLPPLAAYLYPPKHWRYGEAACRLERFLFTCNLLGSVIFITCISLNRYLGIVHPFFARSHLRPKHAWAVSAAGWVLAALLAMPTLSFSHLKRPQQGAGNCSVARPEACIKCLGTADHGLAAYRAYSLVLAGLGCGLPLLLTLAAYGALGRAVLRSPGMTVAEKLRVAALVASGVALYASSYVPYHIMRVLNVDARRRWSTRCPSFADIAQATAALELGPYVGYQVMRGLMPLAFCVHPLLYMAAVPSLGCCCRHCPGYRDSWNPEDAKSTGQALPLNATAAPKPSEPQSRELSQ

P2Y purinoceptor 1 = P2Y purinoceptor 1 (Homo sapiens, UniProt P47900); assay: Percent inhibition of agonist-induced calcium mobilization at P2Y purinoceptor 1 recombinantly expressed in human HEK293 cells at 100 uM dose; format: functional, cell-based; details: in the assay text read “native in” for “recombinantly expressed in”
P2Y purinoceptor 1, sequence (P47900 whole entry): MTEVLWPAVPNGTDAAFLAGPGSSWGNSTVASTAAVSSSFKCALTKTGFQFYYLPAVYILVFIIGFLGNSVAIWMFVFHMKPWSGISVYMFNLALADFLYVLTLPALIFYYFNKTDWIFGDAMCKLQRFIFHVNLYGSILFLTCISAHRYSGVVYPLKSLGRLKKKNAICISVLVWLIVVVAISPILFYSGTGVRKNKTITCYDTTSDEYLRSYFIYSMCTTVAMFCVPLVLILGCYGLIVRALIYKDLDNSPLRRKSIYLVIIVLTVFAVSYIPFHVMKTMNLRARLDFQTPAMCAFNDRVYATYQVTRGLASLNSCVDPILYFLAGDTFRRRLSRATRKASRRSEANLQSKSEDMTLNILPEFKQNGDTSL
Method in brief: (§1)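 Single 100 µM antagonist dose, preincubated 30 min at 37 °C, in a Ca2+ fluorescence assay (Oregon Green 488 BAPTA-1/AM). Agonists: 31.6 nM 2-MeSADP for native P2Y1 and 3.16 µM UTP for native P2Y2, both in HEK293 cells; 1 µM ATPγS for recombinant P2Y11 in 1321N1 cells. Response expressed as % of agonist control; mean ± SEM, n ≥ 3.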

P2X purinoceptor 2 = target: T2, P2X purinoceptor 2 (Rattus norvegicus, UniProt P49653); assay: Inhibitory concentration against rat P2X purinoceptor 2 expressed in Xenopus laevis oocytes; format: functional, cell-based, Oocyte
T2 sequence (P49653 whole entry): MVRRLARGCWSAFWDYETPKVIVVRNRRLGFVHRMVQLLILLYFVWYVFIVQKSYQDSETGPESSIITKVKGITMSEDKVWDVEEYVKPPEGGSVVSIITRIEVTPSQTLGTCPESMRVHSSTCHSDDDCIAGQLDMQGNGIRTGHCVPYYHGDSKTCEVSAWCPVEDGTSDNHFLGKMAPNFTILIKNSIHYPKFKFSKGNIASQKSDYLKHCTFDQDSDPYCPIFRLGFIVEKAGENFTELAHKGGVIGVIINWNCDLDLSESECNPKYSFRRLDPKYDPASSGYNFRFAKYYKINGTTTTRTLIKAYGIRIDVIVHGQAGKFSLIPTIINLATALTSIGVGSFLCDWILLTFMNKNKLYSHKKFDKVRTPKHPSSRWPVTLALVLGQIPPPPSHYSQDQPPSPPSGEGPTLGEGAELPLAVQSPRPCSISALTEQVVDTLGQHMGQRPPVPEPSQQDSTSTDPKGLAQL
Method in brief: (§2)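 Two-electrode voltage clamp on Xenopus laevis oocytes expressing recombinant rat or human P2X subtypes, recording receptor-mediated currents. IC50 values came from nonlinear least-squares Hill fits to pooled concentration-inhibition data; mean ± SEM from at least three experiments.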

P2X purinoceptor 1 = P2X purinoceptor 1 (Rattus norvegicus, UniProt P47824); assay: Inhibitory concentration against rat P2X purinoceptor 1 expressed in Xenopus laevis oocytes; format: functional, cell-based, Oocyte
P2X purinoceptor 1, sequence (P47824 whole entry, looked up): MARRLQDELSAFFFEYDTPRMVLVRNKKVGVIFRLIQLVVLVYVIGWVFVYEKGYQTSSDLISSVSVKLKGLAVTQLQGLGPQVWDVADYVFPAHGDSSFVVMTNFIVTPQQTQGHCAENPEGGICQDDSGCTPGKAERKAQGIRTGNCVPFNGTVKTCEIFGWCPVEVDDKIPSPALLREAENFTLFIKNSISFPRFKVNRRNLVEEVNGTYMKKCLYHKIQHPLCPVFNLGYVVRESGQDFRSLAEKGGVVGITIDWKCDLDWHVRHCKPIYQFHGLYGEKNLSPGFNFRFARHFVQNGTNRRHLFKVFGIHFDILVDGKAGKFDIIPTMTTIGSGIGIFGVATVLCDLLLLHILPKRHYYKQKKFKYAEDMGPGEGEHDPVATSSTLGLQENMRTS
Method in brief: as §2

P2Y purinoceptor 2 [2] = target: T3, P2Y purinoceptor 2 (Homo sapiens, UniProt P41231); assay: Percent inhibition of agonist-induced calcium mobilization at P2Y purinoceptor 2 recombinantly expressed in human HEK293 cells at 100 uM dose; format: functional, cell-based; details: in the assay text read “native in” for “recombinantly expressed in”
T3 sequence (P41231 whole entry): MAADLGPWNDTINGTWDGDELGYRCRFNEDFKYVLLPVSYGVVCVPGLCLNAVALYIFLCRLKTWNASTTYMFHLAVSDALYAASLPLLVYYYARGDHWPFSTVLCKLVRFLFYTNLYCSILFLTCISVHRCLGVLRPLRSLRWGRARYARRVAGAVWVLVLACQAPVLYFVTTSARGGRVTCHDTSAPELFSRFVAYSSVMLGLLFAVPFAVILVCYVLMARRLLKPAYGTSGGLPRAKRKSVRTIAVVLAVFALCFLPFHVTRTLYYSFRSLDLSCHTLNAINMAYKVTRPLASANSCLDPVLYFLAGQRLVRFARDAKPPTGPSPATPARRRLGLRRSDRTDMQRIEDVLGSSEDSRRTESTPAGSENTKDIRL
Method in brief: as §1

[3] = target: T1, P2Y purinoceptor 11 (Homo sapiens); assay: Relative potency was measured against P2Y purinoceptor 11; format: functional
P2Y purinoceptor 2 [4] = target: T3, P2Y purinoceptor 2; assay: Inhibitory concentration against P2Y2 receptor expressed in 1321N1 astrocytoma Cells; (n=3)
P2X purinoceptor 4 = target: T4, P2X purinoceptor 4 (Rattus norvegicus, UniProt P51577); assay: Inhibitory concentration against rat P2X purinoceptor 4 expressed in Xenopus laevis oocytes; format: functional, cell-based, Oocyte
T4 sequence (P51577 whole entry): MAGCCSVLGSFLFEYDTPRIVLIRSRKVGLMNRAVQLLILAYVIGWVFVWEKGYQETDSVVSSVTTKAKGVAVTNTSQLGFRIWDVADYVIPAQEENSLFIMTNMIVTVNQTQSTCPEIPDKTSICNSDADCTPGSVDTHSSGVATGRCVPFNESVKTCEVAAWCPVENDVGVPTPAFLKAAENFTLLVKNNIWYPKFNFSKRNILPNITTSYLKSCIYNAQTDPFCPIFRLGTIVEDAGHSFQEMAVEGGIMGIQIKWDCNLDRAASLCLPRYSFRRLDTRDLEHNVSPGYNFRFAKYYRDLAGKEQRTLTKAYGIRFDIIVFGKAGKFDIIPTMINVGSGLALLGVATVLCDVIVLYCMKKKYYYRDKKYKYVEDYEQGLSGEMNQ
Method in brief: as §2

P2X purinoceptor 7 = target: T5, P2X purinoceptor 7 (Rattus norvegicus, UniProt Q64663); assay: Inhibitory concentration against rat P2X purinoceptor 7 expressed in Xenopus laevis oocytes; format: functional, cell-based, Oocyte
T5 sequence (Q64663 whole entry): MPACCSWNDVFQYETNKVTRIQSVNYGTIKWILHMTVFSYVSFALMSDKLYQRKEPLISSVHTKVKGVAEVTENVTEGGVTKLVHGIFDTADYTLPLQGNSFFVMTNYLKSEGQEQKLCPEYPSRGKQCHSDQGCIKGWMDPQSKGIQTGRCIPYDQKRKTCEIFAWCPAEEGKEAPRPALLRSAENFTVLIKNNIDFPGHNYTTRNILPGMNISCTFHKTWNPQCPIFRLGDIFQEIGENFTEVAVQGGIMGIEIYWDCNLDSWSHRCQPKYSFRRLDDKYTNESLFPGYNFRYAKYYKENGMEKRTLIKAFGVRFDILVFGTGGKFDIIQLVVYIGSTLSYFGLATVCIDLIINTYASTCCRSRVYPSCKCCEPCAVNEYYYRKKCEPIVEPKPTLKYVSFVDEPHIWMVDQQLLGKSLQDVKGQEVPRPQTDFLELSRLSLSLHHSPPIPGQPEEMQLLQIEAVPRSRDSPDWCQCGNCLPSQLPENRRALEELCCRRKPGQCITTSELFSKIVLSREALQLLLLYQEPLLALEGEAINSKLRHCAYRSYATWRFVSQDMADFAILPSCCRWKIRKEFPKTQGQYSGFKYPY
Method in brief: as §2

P2Y purinoceptor 11 = target: T6, P2Y purinoceptor 11 (Homo sapiens, UniProt Q96G91); assay: Inhibitory concentration against P2Y purinoceptor 11 expressed in 1321N1 astrocytoma cells; n=7; format: cell-based
T6 sequence (Q96G91 whole entry): T1 sequence (whole entry)
Method in brief: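 Human P2Y11 stably expressed in 1321N1 astrocytoma cells (G418 selection), loaded with Oregon Green 488 BAPTA-1/AM (3 µM, 60 min, 25 °C) in Krebs-HEPES. Compound preincubated 30 min at 37 °C before injection of 1 µM ATPγS. Ca2+ fluorescence read at ex 485/em 520 nm for 30 s. IC50 from concentration-inhibition curves; independent experiments each run in triplicate.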

## O=C(Nc1cccc(C(=O)Nc2cc(C(=O)Nc3ccc(S(=O)(=O)O)c4cc(S(=O)(=O)O)cc(S(=O)(=O)O)c34)ccc2F)c1)Nc1cccc(C(=O)Nc2cc(C(=O)Nc3ccc(S(=O)(=O)O)c4cc(S(=O)(=O)O)cc(S(=O)(=O)O)c34)ccc2F)c1
[1]
  inhibition: 96.6%
P2Y purinoceptor 1
  inhibition: 63.3%
P2X purinoceptor 2
  IC50: 138 nM
P2X purinoceptor 1
  IC50: 81.3 nM
P2Y purinoceptor 2 [2]
  inhibition: 42.8%
[3]
  Rel potency: 100
P2Y purinoceptor 2 [4]
  IC50: 170000 nM
P2X purinoceptor 4
  IC50: > 1000 nM
P2X purinoceptor 7
  IC50: > 3160 nM
P2Y purinoceptor 11
  Ki: 44.7 nM
